Calls of active or inactive are those of the source. The rule behind the calls is not given here.
What was measured:
KB [1] = assay: Cytotoxicity against human KB cells at 10^-6 M after 72 hrs by MTS assay; format: functional
In short: (§1)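 KB and MRC5-SV2 cells grown in D-MEM with 10% fetal calf serum and antibiotics under 5% CO2. Seeded at 650–2000 cells/well and dosed 24 h later at 10^-6 or 10^-5 M from DMSO (1% final). After 72 h, MTS added for 3 h at 37 °C, then A490 read. % inhibition = (1 − OD treated/OD control) × 100.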

KB [2] = assay: Cytotoxicity against human KB cells at 10^-5 M after 72 hrs by MTS assay; format: functional; in short: as §1
DNA [3] = assay: Binding affinity to calf thymus DNA at 10^-4 M by fluorescence assay; format: nucleic-acid assay; settings: Bos taurus
In short: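 Fluorescence titration at 37 °C in 0.01 M Tris, pH 7.4. Compound working solution at 10^-4 M (diluted from a 10^-2 M DMSO stock); calf thymus DNA added at increasing levels across 25–100 µg/mL. Excitation at 290 nm, emission recorded over 330–390 nm.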

MRC5 [4] = assay: Cytotoxicity against human MRC5 cells at 10^-5 M after 72 hrs by MTS assay; format: functional, cell-based; in short: as §1
PC-3 [5] = assay: Cytotoxicity against human PC3 cells at 10^-5 M after 72 hrs by MTS assay; format: functional, cell-based
In short: (§2)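 HCT116, MCF7 and PC3 cells grown in RPMI with 10% fetal calf serum and antibiotics under 5% CO2. Seeded at 650–2000 cells/well and dosed 24 h later at 10^-6 or 10^-5 M from DMSO (1% final). After 72 h, MTS added for 3 h at 37 °C, then A490 read. % inhibition = (1 − OD treated/OD control) × 100.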

HCT-116 [6] = assay: Cytotoxicity against human HCT116 cells at 10^-5 M after 72 hrs by MTS assay; format: functional, cell-based; in short: as §2
MRC5 [7] = assay: Cytotoxicity against human MRC5 cells at 10^-6 M after 72 hrs by MTS assay; format: functional, cell-based; in short: as §1
HCT-116 [8] = assay: Cytotoxicity against human HCT116 cells at 10^-6 M after 72 hrs by MTS assay; format: functional, cell-based; in short: as §2
MCF7 [9] = assay: Cytotoxicity against human MCF7 cells at 10^-6 M after 72 hrs by MTS assay; format: functional, cell-based; in short: as §2
DNA [10] = assay: Binding affinity to calf thymus DNA at 10^-4 M by UV-Visible spectrophotometry; format: nucleic-acid assay; settings: Bos taurus
In short: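 Compound working solution at 10^-4 M (diluted from DMSO stock in 0.01 M Tris) in Tris buffer (0.01 M, pH 7.4) at 37 °C. UV-Vis absorption spectra (230–500 nm) recorded without and with calf thymus DNA at a fixed 100 µg/mL.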

HL-60 = assay: Cytotoxicity against human HL60 cells after 72 hrs by MTS assay; format: functional, cell-based; settings: HL-60, 72 h
In short: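 HL60 cells cultured in supplemented RPMI (10% fetal calf serum) under 5% CO2. Seeded at 650–2000 cells/well and treated 24 h later with compound from DMSO (1% final), 0.5 nM–10 µM. After 72 h, MTS added for 3 h at 37 °C, then A490 read. IC50 taken as 50% inhibition of proliferation; separate duplicate experiments.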

PC-3 [11] = assay: Cytotoxicity against human PC3 cells at 10^-6 M after 72 hrs by MTS assay; format: functional, cell-based; in short: as §2
MCF7 [12] = assay: Cytotoxicity against human MCF7 cells at 10^-5 M after 72 hrs by MTS assay; format: functional, cell-based; in short: as §2

Row | SMILES | inhibition at 1 µM (KB [1]) [%] | inhibition at 10 µM (KB [2]) [%] | Activity (DNA [3]) | Activity (MRC5 [4]) | Activity (PC-3 [5]) | Activity (HCT-116 [6]) | Activity (MRC5 [7]) | Activity (HCT-116 [8]) | Activity (MCF7 [9]) | Activity (DNA [10]) | IC50 (HL-60) [µM] | Activity (PC-3 [11]) | Activity (MCF7 [12])
1 | CCOC(=O)Oc1ccc2[nH]c3c(C)cc(N=C(N)N)c(C)c3c2c1 | 0 | 73 |  |  |  |  |  |  |  |  |  |  | 
2 | CCCN/C(N)=N/c1cc(C)c2[nH]c3ccccc3c2c1C | 18 | 91 | Active |  |  |  |  |  |  |  |  |  | 
3 | CCC(CC)N/C(N)=N/c1cc(C)c2[nH]c3ccc(Br)cc3c2c1C | 15 | 100 | Active | Active | Active | Active | inactive | inactive | inactive | Active | 3.1 | inactive | Active
4 | CCCCN/C(N)=N/c1cc(C)c2[nH]c3ccccc3c2c1C | 5 | 98 | Active |  |  |  |  |  |  |  |  |  | 
5 | Cc1cc(/N=C(\N)NC(C)(C)C)c(C)c2c1[nH]c1ccc(Br)cc12 | 16 | 100 | Active |  |  |  |  |  |  |  | 4 |  | 
6 | CCCCN/C(N)=N/c1cc(C)c2[nH]c3ccc(Br)cc3c2c1C | 26 | 100 | Active |  |  |  |  |  |  |  | 3.5 |  | 

From ChEMBL document CHEMBL3102736, “Synthesis and evaluation of cytotoxic activities of new guanidines derived from carbazoles” (Bioorg Med Chem Lett, 2014)
